Published values of several laboratories.
Each line is one published result; the experiments were not run side by side.
Target: Cyclin-dependent kinase 7 (CDK7, Homo sapiens, UniProt P50613)

`C[C@H]1CCN(c2nccc(-c3cnn4ncccc34)n2)C1` gave a remaining binding of 27% (binding; 1 µM).
With `Cc1cnc(Nc2ccc(C(=O)N3CCC(N4CCCC4)CC3)cc2)nc1-c1cc2ccccc2s1` the remaining binding was 2.4% (binding, competition with immobilised ligand; 1 µM).
For `CNC(=O)[C@@H]1CC[C@@H](n2c(-c3ccc4cnccc4c3)nc3ccc(C(=O)NCc4cccc(C(N)=O)c4)cc32)C1`, the remaining binding was 100% (binding, competition with immobilised ligand; 1 µM).
The remaining binding of `C[C@@H](c1ccc(-n2cnc3c(N)ncnc32)cc1)N1CCc2nn(C)c(Cc3ccccc3)c2C1=O` is reported as 45% (binding, competition with immobilised ligand; 0.1 µM).
With `Cc1cnn2ncc(-c3ccnc(N(C)C)n3)c2c1` the remaining binding was 61% (binding; 1 µM).
With `O=C(NCCCN1CCOCC1)c1ccc(Nc2nccc(-c3cc4ccccc4s3)n2)cc1` the remaining binding was 40% (binding, competition with immobilised ligand; 1 µM).
The remaining binding of `COc1ncc2cc3ccccc3nc2c1C#N` is reported as 100% (cell-free assay, competition with immobilised ligand; 5 µM).
`O=C(NCCCC1CCCCC1)c1ccc(CNC(=O)c2cnn(-c3ccccc3)c2C(F)(F)F)cc1` gave a remaining binding of 100% (cell-free assay, competition with immobilised ligand; 0.1 µM).
For `CC(C)(C)c1ccc(-c2nc(CBr)nn2-c2cccc(O)c2)cc1`, the remaining binding was 89% (cell-free assay, competition with immobilised ligand; 10 µM).
The remaining binding of `CCC(=N\O)/C(C)=C/c1ccc(F)cc1` is reported as 60% (cell-free assay, competition with immobilised ligand; 1 µM).
The remaining binding of `c1cncc(-c2cccc(Nc3nccc(NC4CCCCC4)n3)c2)c1` is reported as 46% (binding, competition with immobilised ligand; 10 µM).
`COc1ccc2c(c1)O[C@H](c1ccc(OC)c(OC)c1)C[C@@H]2NC(=O)C1(c2ccc3c(c2)OC(F)(F)O3)CC1` gave a remaining binding of 85% (cell-free assay, competition with immobilised ligand; 1 µM).
With `O=C(Nc1c[nH]nc1C(=O)NC1CCNCC1)c1cc(F)cc(F)c1` the remaining binding was 5.6% (binding, competition with immobilised ligand; 1 µM).
`CN(C)c1nccc(-c2cnc3ncccn23)n1` gave a remaining binding of 29% (binding; 1 µM).
`O=C(c1ccc(Nc2ncc(Cl)c(-c3cc4ccccc4s3)n2)cc1)N1CCC(N2CCCC2)CC1` has a remaining binding of 1.5% (binding, competition with immobilised ligand; 1 µM).
`Cc1c(C(=O)O)cc(-c2ccc(C3CCNCC3)cc2)c2ccc(-c3ccc(C(F)(F)F)cc3)cc12` has a remaining binding of 97% (binding, competition with immobilised ligand; 1 µM).
For `CC1CCCN1c1nccc(-c2cnn3ncccc23)n1` (stereo not drawn), the remaining binding was 100% (binding; 1 µM).
With `C[C@@H]1CN(c2ccc3ncc(-c4ccc5[nH]nc(C6CC6)c5c4)n3n2)C[C@H](C)O1` the remaining binding was 88% (binding, competition with immobilised ligand; 50 nM).
The remaining binding of `CCC(=O)N[C@@H]1CC[C@H](C(=O)N(C)c2ccc(-c3nc4ccccc4o3)cc2)C1` is reported as 85% (cell-free assay, competition with immobilised ligand; 1 µM).
`CN(CCCC(F)(F)F)c1nccc(-c2cnn3ncccc23)n1` has a remaining binding of 87% (binding; 1 µM).
With `COc1cccc(CNC(=O)c2nc3scc(COCc4ccc(C(=O)O)cc4)c3c(=O)[nH]2)c1` the remaining binding was 80.5% (cell-free assay, competition with immobilised ligand; 1 µM).
`N#Cc1ccccc1CSc1nnc2c(n1)[nH]c1ccccc12` gave a remaining binding of 94% (binding, competition with immobilised ligand; 10 µM).
For `N[C@H]1CCN(c2nccc(-c3cnn4ncccc34)n2)C1`, the remaining binding was 59% (binding; 1 µM).
With `O=C(Nc1cccnn1)N1CC(C/C=C/c2cncc(Oc3ccc(C(F)(F)F)cn3)n2)C1` the remaining binding was 81% (cell-free assay, competition with immobilised ligand; 1 µM).
